Experimental data: publication PMC5444390 (Journal of medicinal chemistry, 2016)

Columns and labels:
[1] = test system: Her3 and wild-type B-Raf in A549 cells; test: Western blot for Her3 and wild-type B-Raf; format: cell-based; conditions: for Her3 and wild-type B-Raf levels, control compounds: A549, 12 and 24 h, five-times the reported IC50
Procedure, shortened: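 Cells harvested in cold PBS, lysed in M-PER with protease/phosphatase inhibitors, 15 µg protein resolved on reducing 10% gels, transferred to PVDF, immunoblotted for Her3 and B-Raf, HRP-chemiluminescent detection.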

[2] = test system: A549 lung cancer cell line; conditions: cited from earlier work
[3] = test system: Hsp90 client proteins (EGFR, Her2, C-Raf) and Hsp90 in A549 cells; test: Western blot for Hsp90 client proteins and Hsp90, A549 lysates; format: cell-based; conditions: for Hsp90 client levels: A549, 12 or 24 h
Procedure, shortened: (§1)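 MCF7 (Advanced DMEM/F12, 2 mM L-glutamine) or A549 (F12K) cells, with 10% FBS and pen/strep at 37 °C, 5% CO2. […] M-PER lysates with protease/phosphatase inhibitors, 15 µg protein on reducing 10% gels, PVDF, HRP-chemiluminescence.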

[4] = test system: A549 lung cancer cell line; test: Anti-proliferation; format: cell-based; conditions: 0.15 μM versus 1.7 μM
[5] = test system: Hsp90 client proteins (EGFR, Her2, C-Raf) and Hsp90 in MCF7 cells; test: Western blot for Hsp90 client proteins and Hsp90, MCF7 lysates; format: cell-based; conditions: MCF7, 12 h
Procedure, shortened: as §1

[6] = test system: Hsp90 luciferase refolding activity in PC3-MM2 cells; test: Luciferase refolding assay; format: cell-based; conditions: 0–100 μM, 1 h
Procedure, shortened: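 Heat-denatured luciferase: luciferase-expressing PC3-MM2 cells were heated 8–12 min at 50 °C in DMEM until luminescence was 1% of initial. They were added (60,000 cells/100 µL final) to test compound, 0–100 µM, 1% DMSO final, and incubated 1 h. Luciferin/CoA/ATP reagent (tricine pH 7.8) was added and luminescence read immediately (0.5 s). Refolding was normalized to 1% DMSO = 100%. Triplicate concentrations, dose-response curves.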

[7] = test system: MAPK pathway (EGFR, C-Raf, MEK, ERK, p-MEK, p-ERK) in A549 cells; test: Western blot for MAPK pathway proteins, p-MEK and p-ERK, A549 lysates; format: cell-based
[8] = test system: p-Akt and total Akt in A549 cells; test: Western blot for p-Akt and total Akt, A549 lysates; format: cell-based; conditions: A549, 2 to 12 h (Supplementary Figure 2)
[9] = target: wild type B-Raf / c-Raf heterodimer in A549 cells (Homo sapiens, UniProt P15056); test: Co-immunoprecipitation of B-Raf, A549 lysates; format: cell-based; conditions: A549, 24 h, five-times IC50
[10] = test system: Hsp90 client proteins and Hsp90; test: Western blot for clients and Hsp90 with geldanamycin; format: cell-based; conditions: Supplementary Figure 1
[11] = A549, 750 nM, 2 to 12 h, vs vehicle

Sequence of wild type B-Raf / c-Raf heterodimer in A549 cells (P15056 whole entry, one chain of several): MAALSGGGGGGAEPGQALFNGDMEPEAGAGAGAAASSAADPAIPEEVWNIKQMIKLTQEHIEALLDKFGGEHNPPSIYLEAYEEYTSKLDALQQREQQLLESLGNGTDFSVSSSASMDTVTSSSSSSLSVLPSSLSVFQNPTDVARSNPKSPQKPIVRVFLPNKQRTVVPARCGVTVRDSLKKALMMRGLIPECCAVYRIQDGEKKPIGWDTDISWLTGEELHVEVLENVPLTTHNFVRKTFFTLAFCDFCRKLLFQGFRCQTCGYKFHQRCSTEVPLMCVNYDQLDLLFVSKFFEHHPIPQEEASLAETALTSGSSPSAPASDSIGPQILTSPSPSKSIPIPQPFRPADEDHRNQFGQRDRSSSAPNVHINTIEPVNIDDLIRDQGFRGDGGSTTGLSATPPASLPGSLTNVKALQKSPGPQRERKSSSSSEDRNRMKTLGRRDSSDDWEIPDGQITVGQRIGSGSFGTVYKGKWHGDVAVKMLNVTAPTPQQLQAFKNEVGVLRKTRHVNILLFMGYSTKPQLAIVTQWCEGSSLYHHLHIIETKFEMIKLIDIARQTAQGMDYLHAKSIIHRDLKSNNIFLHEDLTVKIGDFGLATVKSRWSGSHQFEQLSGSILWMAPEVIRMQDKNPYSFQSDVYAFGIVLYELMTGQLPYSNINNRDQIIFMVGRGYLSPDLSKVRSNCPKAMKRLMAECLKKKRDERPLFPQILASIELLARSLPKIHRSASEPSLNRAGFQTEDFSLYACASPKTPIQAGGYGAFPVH

Structure (SMILES): CCCS(=O)(=O)Nc1ccc(F)c(C(=O)c2c[nH]c3ncc(-c4ccc(Cl)cc4)cc23)c1F [vemurafenib]
- Her3 and wild-type B-Raf levels, control compounds [1]: little effect
- Activity against the A549 cell line ([2]; A549 expresses only wild-type B-Raf): relatively inactive

Structure (SMILES): CNC(=O)c1cc(Oc2ccc(NC(=O)Nc3ccc(Cl)c(C(F)(F)F)c3)cc2)ccn1 [sorafenib]
- Her3 levels ([1]; A549, sorafenib at five-times the reported IC50 (14 μM), 12 and 24 h): time-dependent increase

Structure (SMILES): Cc1c(OC2CCN(C)CC2)ccc2cc(NC(=O)Nc3cccc(-c4ccccc4)c3)c(=O)oc12 [Compound 3, 1-([1,1′-biphenyl]-3-yl)-3-(8-methyl-7-((1-methylpiperidin-4-yl)oxy)-2-oxo-2H-chromen-3-yl)urea]
- Hsp90-dependent client protein levels ([3]; A549, 24 h, five-times IC50): decreased levels
- Hsp90 levels ([3]; A549, 24 h, five-times IC50): constant levels

Structure (SMILES): COc1cccc(-c2cc(NC(=O)Nc3cc4ccc(OC5CCN(C)CC5)c(C)c4oc3=O)ccc2OC)c1 [Compound 2, 1-(3′,6-dimethoxy-[1,1′-biphenyl]-3-yl)-3-(8-methyl-7-((1-methylpiperidin-4-yl)oxy)-2-oxo-2H-chromen-3-yl)urea]
- IC50 of 2 relative to IC50 of TAK-632 [4]: one tenth
- Hsp90 client protein levels ([5]; low (half IC50) and high (five-times IC50) concentrations): unchanged
- Hsp90 client protein levels ([3]; A549, 12 h, low (half IC50) and high (five-times IC50) concentrations): unchanged
- Inhibition of firefly luciferase re-maturation [6]: does not inhibit
- EGFR and C-Raf levels [7, 11]: remained constant
- Total MEK and ERK levels [7, 11]: remained constant
- p-MEK levels ([7]; A549, 750 nM, 12 h): undetectable
- p-MEK and p-ERK levels ([7]; A549, 12 h, high concentration (five-times IC50, 750 nM)): significantly lower levels
- p-MEK and p-ERK levels ([7]; A549, 12 h, low concentration (half IC50, 70nM)): little effect
- p-MEK and p-ERK levels ([7]; A549, 24 h, 750 nM): only slightly increased compared to 12 hours
- p-Akt and total Akt levels [8]: unaffected
- Her3 and wild-type B-Raf levels ([1]; A549, 24 h, five-times IC50): comparable to vehicle
- Dimerization of wild type B-Raf and c-Raf (co-immunoprecipitation) [9]: does not result in dimerization

Structure (SMILES): COc1cccc(-c2cccc(NC(=O)Nc3cc4ccc(OC5CCN(C)CC5)c(C)c4oc3=O)c2)c1 [Compound 5, 1-(3′-methoxy-[1,1′-biphenyl]-3-yl)-3-(8-methyl-7-((1-methylpiperidin-4-yl)oxy)-2-oxo-2H-chromen-3-yl)urea]
- Hsp90 client levels ([3]; five-times IC50): did not result in decreased client levels
- p-MEK levels ([7]; A549, 12 and 24 h, five-times IC50): unchanged
- p-ERK levels ([7]; A549, 12 h, five-times IC50): decreased
- p-ERK levels ([7]; A549, 24 h, five-times IC50): comparable to vehicle
- p-MEK and p-ERK levels ([7]; A549, 24 h, five-times IC50): reestablished

Structure (SMILES): N#Cc1c(Oc2ccc(F)c(NC(=O)Cc3cccc(C(F)(F)F)c3)c2)ccc2nc(NC(=O)C3CC3)sc12 [TAK-632]
- Her3 and wild-type B-Raf levels, control compounds [1]: remained unaffected
- IC50 ([2]; read-out: IC50 value against A549 (reported), A549 lung cancer cell line): 1.7 µM

Structure (SMILES): COc1ccc(NC(=O)Nc2cc3ccc(OC4CCN(C)CC4)c(C)c3oc2=O)cc1-c1ccccc1 [Compound 4, 1-(6-methoxy-[1,1′-biphenyl]-3-yl)-3-(8-methyl-7-((1-methylpiperidin-4-yl)oxy)-2-oxo-2H-chromen-3-yl)urea]
- Hsp90 client levels ([3]; five-times IC50): did not result in decreased client levels
- p-MEK and pERK levels ([7]; A549, 12 h, five-times IC50, vs vehicle): decreased
- p-MEK and p-ERK levels ([7]; A549, 24 h, five-times IC50): reestablished

Structure (SMILES): Cc1c(OC2CCN(C)CC2)ccc2cc(NC(=O)Nc3ccccc3)c(=O)oc12 [Compound 1, 1-(8-methyl-7-((1-methylpiperidin-4-yl)oxy)-2-oxo-2H-chromen-3-yl)-3-phenylurea]
- Hsp90 client levels (EGFR, Her2, C-Raf) ([5]; high concentration (five-times IC50), vs vehicle): decreased levels
- Hsp90 levels ([5]; low and high concentrations): comparable to vehicle
- Hsp90 client levels (EGFR, Her2, C-Raf) ([3]; A549, 12 h, high concentration (five-times IC50), vs vehicle): decreased levels
- Hsp90 levels ([3]; A549, 12 h, low and high concentrations): comparable to vehicle

Structure (SMILES): COC1=C2C[C@@H](C)C[C@H](OC)[C@H](O)[C@@H](C)/C=C(\C)[C@H](OC(N)=O)[C@@H](OC)/C=C\C=C(/C)C(=O)NC(=CC1=O)C2=O [geldanamycin (GDA), geldanamycin]
- Hsp90 client levels [10]: decreased client levels
- Cellular levels of Hsp90 ([10]; at concentrations that decreased clients): increased cellular levels of Hsp90
